Results on 1 molecule are retold here after ChEMBL document CHEMBL4334468, “Exploring Mitochondria-Mediated Intrinsic Apoptosis by New Phytochemical Entities: An Explicit Observation of Cytochrome c Dynamics on Lung and Melanoma Cancer Cells” (J Med Chem, 2019).

Format in all cases: functional, cell-based
In assay [1] the test system is A549. The experiment in a line: Induction of GSH depletion in human A549 cells by fluorimetry.
In assay [2] the test system is A-375. The assay is described as follows: Induction of apoptosis in human A375 cells assessed as cytochrome-c release after 6 to 8 hrs by Raman spectral imaging analysis.
The test system of assay [3] is A-375. The assay is described as follows: Cytotoxicity in human A375 cells assessed as reduction in cell viability incubated for 48 hrs by MTT assay. To be noted: Homo sapiens, A-375, 48 h; read-out: IC50. Summed up:
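MTT viability assay on A375 melanoma, A549 lung adenocarcinoma and WI-38 normal lung fibroblast cells after 24 and 48 h treatment. IC50 values are in µM, expressed as mean ± SD.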
(Tetrazolium dyes change colour on reduction, which living cells bring about.)

Assay [4] has as its system A549. The assay is described as follows: Induction of DNA damage in human A549 cells after 4 hrs by Raman spectral imaging analysis.

Molecules are shown by their SMILES. Calls of active or inactive are those of the source. The rule behind the calls is not given here.

On to `COc1cc(C2Oc3cc(-c4cc(=O)c5c(O)cc(O)cc5o4)ccc3OC2/C=C2\C(=O)ON=C2c2ccc(Cl)cc2)ccc1O` (centres undefined), for which the outcome in the assay with A549 [1], in the assay with A-375 [2] and in the assay with A549 [4] was Active. Also, the IC50 – broadly, the concentration that gives 50% inhibition – in the assay with A-375 [3] came out at 940 nM.
